A short description of assay [1]: reducers of endogenous Her2 protein level, primary screen, SKBR3 breast tumor cells, AlphaScreen, ATP viability (AID 461;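 active = Her2 level under about 52% in both replicate screens, with viability over 70% of control, limit read from the data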;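 as to Her2 level: lower value means less Her2 protein in the cells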;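 as to viability: percent of carrier control wells set as 100% viability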). Conditions: 18-24 h, measured here: SKBR3 viability, ATP luminescence, at 10 µM.
The target of assay [2] is Receptor tyrosine-protein kinase erbB-2 (Homo sapiens) (UniProt P04626). The description is as above. The note with it: 18-24 h, at 10 µM, stronger effect = lower value.
Sequence of Receptor tyrosine-protein kinase erbB-2 (Homo sapiens) (P04626 whole entry, looked up): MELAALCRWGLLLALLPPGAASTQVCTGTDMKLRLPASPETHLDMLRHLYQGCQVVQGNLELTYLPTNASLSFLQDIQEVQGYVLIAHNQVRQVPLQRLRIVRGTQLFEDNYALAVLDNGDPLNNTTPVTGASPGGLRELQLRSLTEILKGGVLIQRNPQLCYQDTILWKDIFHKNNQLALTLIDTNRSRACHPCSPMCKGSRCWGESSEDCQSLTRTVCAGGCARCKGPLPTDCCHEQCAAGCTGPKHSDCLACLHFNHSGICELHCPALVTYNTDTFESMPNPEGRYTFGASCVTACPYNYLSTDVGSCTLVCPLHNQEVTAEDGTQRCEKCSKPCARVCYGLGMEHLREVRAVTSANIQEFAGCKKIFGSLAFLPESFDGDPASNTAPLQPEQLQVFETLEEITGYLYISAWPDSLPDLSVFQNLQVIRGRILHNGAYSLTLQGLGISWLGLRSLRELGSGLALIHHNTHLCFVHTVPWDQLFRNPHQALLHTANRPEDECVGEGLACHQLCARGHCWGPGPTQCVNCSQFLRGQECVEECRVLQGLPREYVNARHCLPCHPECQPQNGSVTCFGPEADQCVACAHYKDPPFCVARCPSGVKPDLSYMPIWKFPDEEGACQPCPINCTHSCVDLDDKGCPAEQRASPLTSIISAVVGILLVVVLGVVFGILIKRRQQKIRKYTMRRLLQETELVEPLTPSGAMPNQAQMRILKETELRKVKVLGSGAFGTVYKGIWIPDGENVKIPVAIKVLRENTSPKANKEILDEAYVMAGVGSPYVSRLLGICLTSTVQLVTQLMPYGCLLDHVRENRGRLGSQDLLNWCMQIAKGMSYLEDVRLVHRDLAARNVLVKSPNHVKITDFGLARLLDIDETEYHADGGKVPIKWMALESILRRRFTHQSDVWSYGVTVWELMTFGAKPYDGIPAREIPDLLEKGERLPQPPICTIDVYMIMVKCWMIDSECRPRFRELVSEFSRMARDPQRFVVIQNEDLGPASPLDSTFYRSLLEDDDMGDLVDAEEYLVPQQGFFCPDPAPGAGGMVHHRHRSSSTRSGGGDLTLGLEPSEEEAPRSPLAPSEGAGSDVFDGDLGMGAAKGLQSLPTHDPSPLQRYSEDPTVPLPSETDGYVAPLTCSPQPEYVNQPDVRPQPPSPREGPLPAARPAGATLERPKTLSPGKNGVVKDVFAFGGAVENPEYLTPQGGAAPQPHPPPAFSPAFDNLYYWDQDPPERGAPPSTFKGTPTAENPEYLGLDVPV
Assay [3] in a line: SK-BR-3 cell growth inhibitors, pilot screen, 24 h, human (AID 572;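 active = viability at or below 10% of carrier control in both of two separate runs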;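 also: compound exposure lasted between 18 and 24 h rather than exactly 24 h; 100% = carrier-treated control wells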). The note with it: SK-BR-3 viability, CellTiter-Glo luminescence, at 10 µM, stronger effect = lower value.
The nature of assay [4]: HUVEC growth inhibition – cell-based, human, primary screen (AID 575;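 active = viability at or below 30% in both replicate assays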;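 also: 100% = median of untreated cell wells with 0.1% DMSO on each plate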). The note with it: HUVEC proliferation, CellTiter-Glo luminescence, 72 h; at 10 µM; stronger effect = lower value. The method, boiled down:
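System: primary human umbilical vein endothelial cells; Quantity: 1250 endothelial cells in each well; Buffer or medium: supplemented EBM, 2% fetal bovine serum; Doses: one dose, 10 µM final, 0.1% DMSO; Incubation: 72 h compound incubation; Technique: ATP-based CellTiter-Glo luminescent read; Evaluation: percent of median DMSO-control luminescence; Controls: vehicle and MePR control wells.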

A short description of assay [5]: growth inhibitors of H69AR lung tumor, primary screen, human, duplicate replicates (AID 580;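 active = viability at or under a set limit in both replicates, limit being median viability minus 3 SD, cut at about 48% in these data, passing the limit was not always enough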;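 also: 100% = mean luminescence of untreated wells and 0% = no signal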). The note with it: H69AR lung tumor cells viability, ATP luminescence, 72 h; at 10 µM; stronger effect = lower value.
A short description of assay [6]: reversal of MRP1-mediated doxorubicin resistance, pilot screen, H69AR cells, doxorubicin co-treatment (AID 601). Conditions: CellTiter-Glo, 72 h, at 10 µM; for differential viability (reversal): stronger effect = higher value.
Assay [7] in a line: 384-well plate pilot, post-Golgi transport modulator project, inhibition of yeast transport mutant growth (AID 636; in the data active = inhibition above about 31%). The note with it: absorbance 615 nm, about 18 h, stronger effect = higher value.
Assay [8] is described as follows: growth suppression of yeast trafficking mutant, preliminary HTS, modulators of trafficking downstream of Golgi apparatus project, 1536-format plate, OD 615 nm (AID 637; in the data active = inhibition above about 30%). Conditions: yeast transport mutant growth, absorbance 615 nm, 18 h; stronger effect = higher value.
[9] abbreviates: H69AR cells + 2 uM doxorubicin, measured here: viability with 2 uM doxorubicin, stronger effect = lower value.
Where [10] appears, read: H69AR cells, compound alone cytotoxicity.

Activity calls are given as the source filed them.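 The calls were made as follows, unless noted: active = viability loss from added drug above about 55%, and viability with drug at most 40%, in both replicates (limit read from the data, passing the limit was not always enough); inconclusive = both conditions met in only one replicate; inactive = neither replicate meets both conditions.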

Turning to `Cc1ccccc1-c1noc(N)c1C#N`, the viability in assay [1] is 110%; in assay [3] it was 110% (inactive); in assay [4], 92.3% (inactive); in assay [5], 90% (inactive); in assay [6] (setting [9]), 88.6%; in assay [6] (setting [10]), 90%. Besides, the Her2 level in assay [2] is 70.5% (inactive). Moreover, the differential viability (reversal) in assay [6] (H69AR cells + 2 uM doxorubicin) was 1.42% (inactive). Besides, the inhibition in assay [7] is -5.68% (inactive); in assay [8] it was 4% (inactive).

Consider `CCOc1ccc(NC(=O)C2CC(=O)N(C(C)C)C2)cc1` (stereo not given), for which the viability in assay [1] was 103%; in assay [3], 103% (inactive); in assay [4] it was 114% (inactive); in assay [5] it was 99.7% (inactive); in assay [6] (setting [9]), 92.7%; in assay [6] (setting [10]), 99.7%. Also, the Her2 level in assay [2] was 82% (inactive). Moreover, the differential viability (reversal) in assay [6] (H69AR cells + 2 uM doxorubicin) was 7% (inactive). In addition, the inhibition in assay [7] is -2% (inactive); in assay [8], 0.49% (inactive).

As to `Nc1nonc1-c1noc(CCCCCN2C(=O)c3ccccc3C2=O)n1`, the viability in assay [1] is 102%; in assay [3] it was 102% (inactive); in assay [4] it was 108% (inactive); in assay [5], 105% (inactive); in assay [6] (setting [9]) it was 97.6%; in assay [6] (setting [10]), 105%. Further, the Her2 level in assay [2] was 102% (inactive). In assay [6] (H69AR cells + 2 uM doxorubicin), the differential viability (reversal) was 7.63% (inactive). Besides, the results for the inhibition in assay [7] and in assay [8] were -4.4% (inactive) and -6.61% (inactive), respectively.

Consider `Cc1ccc(NC(=O)CSc2nnc(Cc3cccn3C)n2-c2ccc(F)cc2)cc1`, for which the viability in assay [1] was 82.5%; in assay [3], 82.5% (inactive); in assay [4], 84% (inactive); in assay [5], 91.9% (inactive); in assay [6] (setting [9]) it was 96.8%; in assay [6] (setting [10]), 91.9%. Also, the Her2 level in assay [2] is 78.5% (inactive). For the same compound, the differential viability (reversal) in assay [6] (H69AR cells + 2 uM doxorubicin) was -4.92% (inactive). The inhibition in assay [7] was -1.03% (inactive); in assay [8], -4.83% (inactive).

In the case of `COc1cc(OC)c(C(=O)Nc2ccc(N(C)C)cc2)cc1OC`, the viability in assay [1] was 111%; in assay [3] it was 111% (inactive); in assay [4], 103% (inactive); in assay [5], 89% (inactive); in assay [6] (setting [9]) it was 93.4%; in assay [6] (setting [10]) it was 89%. Besides, in assay [2], the Her2 level is 84.5% (inactive). The differential viability (reversal) in assay [6] (H69AR cells + 2 uM doxorubicin) was -4.37% (inactive). For the same compound, the inhibition in assay [7] is -1.84% (inactive); in assay [8] it was -1.9% (inactive).

For `CC(C)COC(=O)C1[C@H]2C(=O)N(Cc3cccs3)C[C@]23C=C[C@H]1O3` (stereo not given in full), the viability in assay [1] was 102%; in assay [3] it was 102% (inactive); in assay [4] it was 110% (inactive); in assay [5], 91.1% (inactive); in assay [6] (setting [9]), 89.8%; in assay [6] (setting [10]), 91.1%. In addition, the Her2 level in assay [2] is 109% (inactive). The differential viability (reversal) in assay [6] (H69AR cells + 2 uM doxorubicin) is 1.3% (inactive). For the same compound, the inhibition in assay [7] is -4.29% (inactive); in assay [8] it was -2.33% (inactive).

Turning to `CCCCCOC(=O)CSc1nnc(-c2cc(OC)c(OC)c(OC)c2)o1`, the viability in assay [1] is 84.5%; in assay [3], 84.5% (inactive); in assay [4] it was 104% (inactive); in assay [5] it was 104% (inactive); in assay [6] (setting [9]) it was 93.2%; in assay [6] (setting [10]), 104%. The Her2 level in assay [2] is 69.5% (inactive). Moreover, the differential viability (reversal) in assay [6] (H69AR cells + 2 uM doxorubicin) was 10.6% (inactive). Moreover, the results for the inhibition in assay [7] and in assay [8] were -5% (inactive) and -6.5% (inactive), respectively.

Regarding `COCCOC(=O)c1[nH]c2c(c1C)C(=O)CC(c1ccc(N(C)C)cc1)C2` (stereo not given), the viability in assay [1] is 111%; in assay [3] it was 111% (inactive); in assay [4], 91.1% (inactive); in assay [5], 83.5% (inactive); in assay [6] (setting [9]) it was 104%; in assay [6] (setting [10]) it was 83.5%. For the same compound, the Her2 level in assay [2] was 116% (inactive). In assay [6] (H69AR cells + 2 uM doxorubicin), the differential viability (reversal) was -20.9% (inactive). Also, the inhibition in assay [7] was -6.16% (inactive); in assay [8], -5.87% (inactive).

Consider `CCOC(=O)Nc1c(C(=O)OC)[nH]c2cccc(OC)c12`, for which the viability in assay [1] was 76%; in assay [3], 76% (inactive); in assay [4], 106% (inactive); in assay [5] it was 104% (inactive); in assay [6] (setting [9]) it was 91%; in assay [6] (setting [10]) it was 104%. For the same compound, the Her2 level in assay [2] was 112% (inactive). In addition, in assay [6] (H69AR cells + 2 uM doxorubicin), the differential viability (reversal) is 13% (inactive). Also, the inhibition in assay [7] was 3.03% (inactive); in assay [8], 9.52% (inactive).

As for `COc1ccc(Cn2nnnc2C(c2cc3cc(C)cc(C)c3[nH]c2=O)N2CCOCC2)cc1` (stereo not given), the viability is 108% in assay [1]; 108% (inactive) in assay [3]; 117% (inactive) in assay [4]; 99.4% (inactive) in assay [5]; 87.4% in assay [6] (setting [9]); 99.4% in assay [6] (setting [10]). Further, in assay [2], the Her2 level was 94.5% (inactive). The differential viability (reversal) in assay [6] (H69AR cells + 2 uM doxorubicin) is 11.9% (inactive). Also, the inhibition is -7.47% (inactive) in assay [7] and 0.32% (inactive) in assay [8].

For the compound `CCn1nc(CC(=O)Nc2nnc(CC(=O)N3CCCCC3)s2)c2ccccc2c1=O`, the viability in assay [1] is 96%; in assay [3], 96% (inactive); in assay [4], 84.4% (inactive); in assay [5], 97.5% (inactive); in assay [6] (setting [9]), 92.7%; in assay [6] (setting [10]), 97.5%. Besides, in assay [2], the Her2 level was 102% (inactive). Further, the differential viability (reversal) in assay [6] (H69AR cells + 2 uM doxorubicin) is 4.77% (inactive). Moreover, the inhibition is -0.52% (inactive) in assay [7] and -4.83% (inactive) in assay [8].

As to `Cc1cccc2sc(NC(=O)CN(C)S(=O)(=O)c3cccs3)nc12`, the viability is 76.5% in assay [1]; 76.5% (inactive) in assay [3]; 48.8% (inactive) in assay [4]; 92% (inactive) in assay [5]; 92.5% in assay [6] (setting [9]); 92% in assay [6] (setting [10]). The Her2 level in assay [2] was 125% (inactive). Also, the differential viability (reversal) in assay [6] (H69AR cells + 2 uM doxorubicin) is -0.425% (inactive). For the same compound, the inhibition in assay [7] was 0.39% (inactive); in assay [8], -6.33% (inactive).

Consider `CCn1c(=O)c(C(=O)Nc2cccnc2)c(O)c2ccccc21`, for which the viability was 103% in assay [1]; 103% (inactive) in assay [3]; 113% (inactive) in assay [4]; 67.7% (inactive) in assay [5]; 91.9% in assay [6] (setting [9]); 67.7% in assay [6] (setting [10]). Moreover, the Her2 level in assay [2] is 84.5% (inactive). Further, the differential viability (reversal) in assay [6] (H69AR cells + 2 uM doxorubicin) was -24.2% (inactive). For the same compound, the inhibition was -0.93% (inactive) in assay [7] and 100% (active) in assay [8].

With `CN(C)CCCn1c(N)c(C#N)c2nc(C#N)c(C#N)nc21`, the viability in assay [1] is 179%; in assay [3] it was 179% (inactive); in assay [4] it was 66.9% (inactive); in assay [5], 90.1% (inactive); in assay [6] (setting [9]) it was 93.1%; in assay [6] (setting [10]) it was 90.1%. Moreover, the Her2 level in assay [2] was 47.5% (active). Moreover, in assay [6] (H69AR cells + 2 uM doxorubicin), the differential viability (reversal) was -3.03% (inactive). Besides, the inhibition in assay [7] was -1.89% (inactive); in assay [8], -1.75% (inactive).

For `Cc1ccc(-c2nn(C)c(=O)c3ccccc23)cc1S(=O)(=O)N1CCOCC1`, the viability in assay [1] is 77%; in assay [3], 77% (inactive); in assay [4], 83.8% (inactive); in assay [5], 92.8% (inactive); in assay [6] (setting [9]) it was 76.8%; in assay [6] (setting [10]) it was 92.8%. Further, the Her2 level in assay [2] is 83% (inactive). Moreover, in assay [6] (H69AR cells + 2 uM doxorubicin), the differential viability (reversal) is 16% (inactive). Moreover, the inhibition in assay [7] was -5.07% (inactive); in assay [8] it was -3.06% (inactive).

Regarding `Cc1ccc(-c2cc(C(=O)NCCN3CCOCC3)no2)cc1`, the viability is 86.5% in assay [1]; 86.5% (inactive) in assay [3]; 95.3% (inactive) in assay [4]; 99.8% (inactive) in assay [5]; 87% in assay [6] (setting [9]); 99.8% in assay [6] (setting [10]). Moreover, the Her2 level in assay [2] was 120% (inactive). Moreover, the differential viability (reversal) in assay [6] (H69AR cells + 2 uM doxorubicin) is 12.7% (inactive). The inhibition in assay [7] is 3.07% (inactive); in assay [8] it was -6.83% (inactive).

Source of the values: PubChem BioAssay.
